Assay results gathered from unrelated publications.
Lines come from different studies, so protocols differ.
Target: Serine/threonine-protein kinase Chk1 (CHEK1, Homo sapiens, UniProt O14757)
Residues used in one study (O14757 1-476): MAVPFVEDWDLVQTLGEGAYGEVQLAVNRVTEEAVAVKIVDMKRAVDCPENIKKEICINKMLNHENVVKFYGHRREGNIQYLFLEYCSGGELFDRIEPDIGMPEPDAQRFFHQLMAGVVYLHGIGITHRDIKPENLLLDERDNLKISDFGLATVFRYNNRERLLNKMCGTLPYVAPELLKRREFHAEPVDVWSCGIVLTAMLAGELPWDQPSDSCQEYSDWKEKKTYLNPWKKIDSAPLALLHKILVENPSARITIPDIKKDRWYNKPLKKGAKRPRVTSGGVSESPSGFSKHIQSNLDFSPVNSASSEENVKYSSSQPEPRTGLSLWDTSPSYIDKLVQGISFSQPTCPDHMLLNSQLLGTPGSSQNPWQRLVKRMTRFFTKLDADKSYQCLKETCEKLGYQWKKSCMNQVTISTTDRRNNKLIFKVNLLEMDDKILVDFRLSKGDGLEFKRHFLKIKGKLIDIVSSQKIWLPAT

Nc1ncc(-c2nc(N3CCOCC3)nc(N3CCOCC3)n2)c(C(F)F)n1  remaining binding (binding; competition with immobilised ligand; 10 µM): 67%
COc1cc(Nc2ncc(F)c(Nc3ccc4c(n3)NC(=O)C(C)(C)O4)n2)cc(OC)c1OC  inhibition (binding; competition with immobilised ligand; 10 µM): 62%
COc1ncccc1-c1cnn2ccc(N3CCN(C(=O)OC(C)C)CC3)nc12  remaining binding (binding; competition with immobilised ligand; 1 µM): 100%
O=c1[nH]c2ccccc2n1C1CCN(Cc2ccc(-c3[nH]c4cc5ncnc5cc4nc3-c3ccccc3)cc2)CC1  remaining signal (cell-free assay; 0.5 µM): 107%
C#Cc1n[nH]c2c(-c3cn([C@@H](C)c4ccccc4)c(=O)[nH]c3=O)cc(F)cc12  inhibition (enzyme activity; inhibitor; 0.1 µM): -1.2%
Cn1cc(-c2cc(F)cc(N3CCn4c(cc5c4CCCC5)C3=O)c2CO)cc(Nc2ccc(N3CCN(C4COC4)CC3)cn2)c1=O  inhibition (enzyme activity; inhibitor; 0.1 µM): 2%
C#Cc1n[nH]c2c(-c3cn([C@@H](C)c4ccccn4)c(=O)[nH]c3=O)cc(F)cc12  inhibition (enzyme activity; inhibitor; 0.1 µM): -3.2%
Cc1nn(C)cc1-c1nc2c(N3CCN(Cc4ccc(Cl)cc4)CC3)c(Cl)cnc2[nH]1  remaining binding (binding; competition with immobilised ligand; 1 µM): 100%
Cn1cc(-c2cccc(N3CCc4c(sc5c4CC(C)(C)C5)C3=O)c2CO)cc(Nc2ccncn2)c1=O  inhibition (enzyme activity; inhibitor; 1 µM): 1%
Cn1cncc1[C@@](O)(COc1ccc(C#N)cc1-c1ccc(OC(F)(F)F)cc1)c1ccc(C#N)cc1  remaining binding (cell-free assay; competition with immobilised ligand; 1 µM): 100%
CC(C)(C)c1cc(C=C(C#N)C#N)cc(Br)c1O  remaining activity (enzyme activity; inhibitor; 0.5 µM): 100%
